From publication PMC6318406 (Asian Pacific Journal of Cancer Prevention : APJCP, 2018) come the findings set out here.

Entries after “also recorded” stand apart in the source; their conditions may differ. Marks after values point to notes of the source that are not given here.

Common to all, as to type: in vivo, rat
For one data set, the system named is pro-caspase 3. Nature of the data set: Serum pro-caspase 3 by ELISA in NDEA-induced HCC rats. The settings on record: HCC afflicted rats, 50 mg/kg b.wt orally daily for 5 weeks. In a few lines:
(§1)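 Female Wistar rats, 170-200 g, 10/group. HCC induced by oral NDEA in 0.9% saline, 20 mg/kg five times weekly for 4 weeks, then 10 mg/kg five times weekly for 1 week. Saline-dosed healthy and untreated HCC groups. Overnight fast after the last dose. Retro-orbital blood drawn under ether and clotted 45 min at room temperature. Serum spun at 1,800 x g for 15 min at 4°C and stored at -20°C. Rat ELISA kits. Mean ± SE; ANOVA with Tukey test.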

The test system of data set [1] is heat shock protein-70 (HSP-70). Briefly: Serum heat shock protein-70. The conditions noted are these: HCC afflicted rats, 50 mg/kg b.wt orally daily for 5 weeks; mean ± SE. In a few lines:
as §1

The test system of data set [2] is β-cell leukemia/lymphoma 2 (Bcl-2). Briefly: Serum Bcl-2 by ELISA in NDEA-induced HCC rats. The settings on record: HCC afflicted rats, 50 mg/kg b.wt orally daily for 5 weeks. In a few lines:
as §1

Another data set has as its system endoglin (ENG). Nature of the data set: Serum endoglin. The settings on record: HCC afflicted rats, 50 mg/kg b.wt orally daily for 5 weeks; mean ± SE. Summed up:
as §1

A short description of data set [3]: Oral pharmacokinetic study in normal rats.
The test system of a further data set is alpha-fetoprotein (AFP). Briefly: Serum alpha-fetoprotein. The conditions noted are these: HCC afflicted rats, 50 mg/kg b.wt orally daily for 5 weeks; mean ± SE. In a few lines: as §1
The test system of the next data set is lipocalin-2 (LCN-2). Nature of the data set: Serum lipocalin-2. The settings on record: HCC afflicted rats, 50 mg/kg b.wt orally daily for 5 weeks. Summed up:
as §1

A short description of data set [4]: Oral pharmacokinetic study in HCC-induced rats. The conditions noted are these: serum. Summed up: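 HCC induced by oral NDEA (20 mg/kg five times weekly for 4 weeks, then 10 mg/kg for 1 week). Rats (n=6) were fasted 12 h, then given one oral 50 mg/kg dose of free or nanocomposite test compound. Serum was sampled 0.083–24 h, spiked with pyrogallol and extracted into ethyl acetate. Measured by C18 HPLC at 280 nm; non-compartmental analysis, ke from terminal log-linear slope, MRT = AUMC/AUC.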

The test system of data set [5] is hepatocellular carcinoma (HCC) afflicted rats. Briefly: Histological examination of liver tissue sections. The settings on record: 50 mg/kg b.wt orally daily for 5 weeks, H and E stain.
[6] abbreviates: normal rats, single dose 50 mg/kg p.o., serum.
The mark [7] stands for this setting: normal rats, single dose 50 mg/kg p.o., serum, 50 mg/kg.

In the case of `O=C(O)c1cc(O)c(O)c(O)c1` [GA, 3,4,5-trihydroxy benzoic acid], the “Change in serum pro-caspase 3 with respect to the HCC group” value in the data set with pro-caspase 3 was -60.5%. In addition, in [1], the “Serum HSP-70” value is reported as 43.56 ± 0.8426^b ng/ L. In addition, in data set [2], the “Change in serum Bcl-2 with respect to the HCC group” value is on record as -32.9%. In addition, the “Serum ENG” value in the data set with endoglin (ENG) is 4.16 ± 0.14^b ng/ml. Moreover, in [3] (setting [6]), the AUMC was determined as 2.03 ± 0.44 µg·mL/h and the AUMC last was 1.3 ± 0.13 µg·mL/h. The Duration of action result in data set [3] (normal rats, single dose 50 mg/kg p.o., serum concentration-time profile) is recorded as “approximately 1 hr”. In addition, in [3] (setting [7]), the C max was 1570 ± 108 ng/mL and the mean residence time (MRT) stood at 1.063 ± 0.155 h. In data set [3] (rat, serum, po, 50 mg/kg), the AUC(0-inf) stood at 1890 ± 130 ng·h/mL, the AUC(0-t) was 1640 ± 45 ng·h/mL, the Tmax is 0.46 ± 0.085 h and the half-life is 0.62 ± 0.09 h. For the same compound, the maximum concentration (Cmax) in [3] (rat, serum, po, 50 mg/kg, C max, normal rats, single dose 50 mg/kg p.o.) was 1590 ng/mL. Further, the mean residence time (MRT) in data set [3] (rat, serum, po, 50 mg/kg, MRT, normal rats, single dose 50 mg/kg p.o.) came to 1.06 h. The “Serum AFP” value in the data set on alpha-fetoprotein (AFP) is reported as 41.19 ± 0.83^b ng/ml. For the same compound, the “Change in serum LCN-2 with respect to the HCC group” value in the data set on lipocalin-2 (LCN-2) is on record as -34.8%. Also, the AUMC last in data set [4] (HCC-afflicted rats, single dose 50 mg/kg p.o.) worked out at 1.55 ± 0.014 µg·mL/h. In data set [4] (rat, po, 50 mg/kg), this compound showed an AUC(0-inf) of 1670 ± 40 ng·h/mL, an exposure AUC(0-t) of 1340 ± 194 ng·h/mL, an MRT of 1.43 ± 0.34 h and a half-life of 1.4 ± 0.32 h. Further, the “Histopathological findings in liver tissue section” value in data set [5] was “markedly recovered the anaplastic changes in the rat liver tissues; also recorded: congestion in the portal vein, multiple newly formed bile ducts and inflammatory cells infiltration in between at the portal area; also recorded: focal aggregations of mononuclear leucocytes inflammatory cells were detected in the hepatic parenchyma”.
